# Bioassay records (PubChem BioAssay)
# NadD block = inhibitors of S. aureus NadD, primary screen, biochemical, colorimetric, uHTS; 360,000 tested, 0.78% active; inhibition, % at 20 µM; AID 602399, 2012; Nicotinate-nucleotide adenylyltransferase NadD (Staphylococcus aureus N315); purified NadD enzyme, colorimetric absorbance read-out; in the data active = inhibition above about 26%
# GRIN3A LBD mod = binders of NR3A ligand-binding domain, primary screen, biophysical, differential scanning fluorimetry, uHTS | Tm shift relative to glycine control, % at 25 µM | 340,000 tested, 2.5% active | NR3A LBD differential scanning fluorimetry, Tm shift; 0% = protein alone, 100% = glycine-bound protein;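 active = melting temperature shift of at least 10% of the positive control shift, at one fixed dose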
# ATG4B inhibitor = ATG4B protease inhibitors, primary screen, biochemical, fluorescence, uHTS; Cysteine protease ATG4B (Homo sapiens), Q9Y4P1; ATG4B cleavage of LC3-PLA2, NBD-HPC fluorescence, 1 h; inhibition, % at 8.33 µM; 340,000 tested, 0.51% active; AID 504462, 2011; in the data active = inhibition above about 40%
# UCH37 inh = inhibitors of human UCH37 deubiquitinase, primary screen, biochemical, Ub-AMC cleavage, fluorescence; 330,000 tested, 0.33% active; Ubiquitin carboxyl-terminal hydrolase isozyme L5 (Homo sapiens), Q9Y5K5; purified proteasome/UCH37; inhibition, % (test concentration not listed);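 active = mean inhibition over replicate wells above about 20%, limit read from the data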;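 also: 0% = compound-free wells with enzyme and 100% = wells lacking proteasome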
#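 Material: Human UCH37 enzyme supplied as purified proteasome complex | Schedule: 30 min compound-proteasome preincubation then 25 min substrate reaction, room temperature | Detection: AMC fluorescence from Ub-AMC cleavage, excitation 355 nm, emission 460 nm | Benchmarks: Wells without proteasome as full block, compound-free enzyme plus substrate as uninhibited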
# SENP1 inh = human SENP1 catalytic domain inhibitors, primary screen, biochemical, FRET, uHTS; inhibition, % at 10 µM; Sentrin-specific protease 1 (Homo sapiens), Q9P0U3; 360,000 tested, 0.21% active; recombinant SENP1 catalytic domain, CyPet-SUMO1-YPet FRET cleavage;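 active = inhibition at least 30% at 10 µM, raw YFP signal under a set limit, fluorescence ratio 0.5 to 1.5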;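 also: 0% = enzyme with DMSO and 100% = no enzyme wells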
# Target sequence (Q9P0U3 419-644 limits assumed): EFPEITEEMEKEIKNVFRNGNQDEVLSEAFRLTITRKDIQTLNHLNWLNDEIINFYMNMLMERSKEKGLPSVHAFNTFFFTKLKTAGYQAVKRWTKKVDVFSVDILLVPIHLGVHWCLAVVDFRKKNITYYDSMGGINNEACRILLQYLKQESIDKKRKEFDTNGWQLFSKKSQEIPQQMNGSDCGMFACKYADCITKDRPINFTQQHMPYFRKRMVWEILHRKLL
#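 system = hSENP1 catalytic domain, recombinant | reagent = SFCypet-SUMO1-SFYpet substrate at 25 nM | doses = one dose per compound, 10 µM, 0.5% DMSO | incubation = enzyme reaction for 50 min at room temperature, dark | measured by = FRET, CFP and YFP emission | controls = no-enzyme low, enzyme-DMSO high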
# The depositor's hits bear a star; nt = no result given. Compounds with a hit are over-represented: about 3.6% of the library has one in this group of screens.
SMILES,NadD block,GRIN3A LBD mod,ATG4B inhibitor,UCH37 inh,SENP1 inh
COC(=O)CC1=NC(=O)CS1,-1.5,11.0*,-6.4,2.6,1.5
O=C(O)c1ccc(N=NC(=NNc2ccc(C(=O)O)cc2)c2ccccc2)cc1,nt,nt,nt,7.2,nt
O=S(=O)(Oc1ccccc1C=Nn1cnnc1)c1ccccc1,nt,nt,nt,-0.3,nt
CN1C(=O)/C(=C/c2ccc(C(=O)Nc3ccc(O)cc3C(=O)O)cc2)SC1=S,40.3*,-1.6,0.3,9.4,5.3
Clc1cccc(/C(Cc2nc3ccccc3[nH]2)=N\Nc2ccccc2)c1,11.4,13.5*,12.9,nt,-32.3
CCN1CCc2nc(N)sc2C1,-2.4,1.5,2.6,1.3,-9.2
O=C(CCCC(=O)Nc1ccccc1Br)NN=Cc1c(F)cccc1Cl,nt,nt,nt,3.9,nt
CCOC(=O)c1c(C)[nH]c(C(=O)N/N=C/c2cc([N+](=O)[O-])ccc2O)c1C,33.3*,-0.7,2.4,nt,-17.8
O=C(Nc1ccccc1)Nc1nnc(CSCc2ccccc2Cl)s1,-0.5,30.3*,23.5,nt,-1.0
C=CCc1c(C)nc(C)nc1NN=Cc1ccccc1O,nt,nt,nt,4.1,nt
O=C(Cc1cccc2ccccc12)NCC1CCCO1 (stereo not drawn),2.1,13.1*,-2.1,3.4,-1.9
CCCn1c(N=Cc2ccccc2O)nc2ccccc21,nt,nt,nt,2.1,nt
COc1ccc(/C=N/Nc2nccnc2Cl)cc1,0.8,12.1*,-3.0,nt,1.8
CN(C)CCCN(C(=O)c1ccc(S(=O)(=O)N2CCc3ccccc32)cc1)c1nc2ccc(F)cc2s1,16.4,-2.3,-7.8,2.7,1.1
COc1ccc(NC(=O)c2cc(-c3ccc(C)c(C)c3O)n[nH]2)cc1Cl,7.4,24.5*,7.3,1.7,-0.6
Cc1ccc(CNC(=O)c2cc(-c3cc(C)cc(C)c3O)n[nH]2)cc1,-3.0,11.5*,2.4,0.9,-0.3
Cc1ccccc1C(=O)Nc1ccc(C(=O)N/N=C/c2ccncc2)cc1,-6.0,-0.6,-3.5,nt,-7.1
CCCOc1ccc(/C=N/Nc2cccc([N+](=O)[O-])c2)c(O)c1,-0.2,33.1*,19.5,nt,1.6
O=C(O)c1ccc(NN=Cc2ccc(F)c(F)c2)cc1,nt,nt,nt,19.6,nt
CC(=O)Nc1ccc2nc(NC(=O)CCc3ccccc3)sc2c1,4.8,22.5*,-1.6,5.0,0.0
Oc1c(C(Nc2nc3ccccc3s2)c2ccco2)ccc2cccnc12 (stereo not drawn),34.6*,-6.3,9.9,-1.7,-20.5
Cc1nn(-c2ccccc2)c(Cl)c1/C=N/NC(=O)c1cccc(S(=O)(=O)N2CCCC2)c1,4.4,5.4,24.4,nt,0.7
COc1ccc(N=C2NC(=O)/C(=C\C=C\c3ccccc3)S2)cc1,25.7*,6.4,4.6,nt,1.7
O=C(CN1CCN(c2nc(-c3ccccc3)cs2)CC1)NNC(=O)c1ccc(Br)cc1,-5.5,5.8,-7.3,4.5,-2.3
COc1ccc(-c2cc(C(=O)Nc3ccc(OC)c(OC)c3)[nH]n2)c(C)c1,2.8,nt,nt,nt,0.9
SMILES,NadD block,GRIN3A LBD mod,ATG4B inhibitor,UCH37 inh,SENP1 inh
CC(CC(C)C)=NNC(=O)Nc1ccccc1,nt,nt,nt,2.0,nt
COC(=O)c1ccccc1NC(=O)/C=N/O,-7.3,0.7,-4.1,nt,2.3
O=S(=O)(Nc1ccc(-c2csc(-c3ccccc3)n2)cc1)c1ccc(F)cc1,2.8,22.2*,-11.6,2.5,0.0
Cc1ccc(NC(=O)c2cc(-c3cc(C)c(C)cc3O)n[nH]2)cc1C,6.3,32.6*,4.2,1.5,1.7
O=C(CSc1ccc2ccccc2c1)Nc1ccc(S(=O)(=O)Nc2nccs2)cc1,23.5,13.4*,-0.1,3.0,-10.2
CCCCOc1ccc2ccccc2c1C=O,4.1,10.2*,18.6,1.3,1.5
